From ChEMBL document CHEMBL1156480, “Insensitivity to Abeta42-lowering nonsteroidal anti-inflammatory drugs and gamma-secretase inhibitors is common among aggressive presenilin-1 mutations” (J Biol Chem, 2007)
One block for each compound: values may come before it.

What was measured:
Assay type in all cases: cell-based
Parameters in all cases: scale not given: the % may be the effect or the level left
CHO [1] = experiment: Reduction of human PS1 delta exon9 mutant-induced amyloid beta-40 level in CHO cells overexpressing human APP751 at 100 nM after 24 hrs by liquid phase electrochemiluminescence assay relative to control
How it was run: (§1)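 APP751 CHO cells stably expressing PS1-ΔExon9, PS1-L166P or PS1-WT, cultured in parallel in serum-containing medium. Treated 24 h with increasing γ-secretase inhibitor concentrations or DMSO. Conditioned-media Abeta40/Abeta42 quantified by LPECL against synthetic peptide standards (16–2000 pg/ml). Duplicates normalized to DMSO. n = 3, one-way ANOVA with Dunnett's test versus PS1-WT.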

[2] = target: Presenilin-1 (Homo sapiens) (UniProt P49768); experiment: Reduction of human wild type PS1-induced amyloid beta-42 level in CHO cells overexpressing human APP751 at 50 nM after 24 hrs by liquid phase electrochemiluminescence assay relative to control
CHO [3] = experiment: Reduction of human PS1 delta exon9 mutant-induced amyloid beta-42 level in CHO cells overexpressing human APP751 at 100 nM after 24 hrs by liquid phase electrochemiluminescence assay relative to control; how it was run: as §1
[4] = tested on: Presenilin-1 (Homo sapiens), P49768 [L166P]; experiment: Reduction of human PS1 L166P mutant-induced amyloid beta42 level in CHO cells overexpressing human APP751 at 50 nM after 24 hrs by liquid phase electrochemiluminescence assay relative to control; how it was run: as §1
[5] = tested on: Presenilin-1 (Homo sapiens), P49768 [L166P]; experiment: Reduction of human PS1 L166P mutant-induced amyloid beta-40 level in CHO cells overexpressing human APP751 at 100 nM after 24 hrs by liquid phase electrochemiluminescence assay relative to control; how it was run: as §1
CHO [6] = experiment: Reduction of human PS1 delta exon9 mutant-induced amyloid beta-42 level in CHO cells overexpressing human APP751 at 25 nM after 24 hrs by liquid phase electrochemiluminescence assay relative to control; how it was run: as §1
CHO [7] = experiment: Reduction of human PS1 delta exon9 mutant-induced amyloid beta-40 level in CHO cells overexpressing human APP751 at 25 nM after 24 hrs by liquid phase electrochemiluminescence assay relative to control; how it was run: as §1
[8] = target: Presenilin-1 (Homo sapiens) (UniProt P49768); experiment: Reduction of human wild type PS1-induced amyloid beta-40 level in CHO cells overexpressing human APP751 at 50 nM after 24 hrs by liquid phase electrochemiluminescence assay relative to control
[9] = target: Presenilin-1 (Homo sapiens) (UniProt P49768); experiment: Reduction of human wild type PS1-induced amyloid beta-42 level in CHO cells overexpressing human APP751 at 100 nM after 24 hrs by liquid phase electrochemiluminescence assay relative to control
[10] = tested on: Presenilin-1 (Homo sapiens), P49768 [L166P]; experiment: Reduction of human PS1 L166P mutant-induced amyloid beta-40 level in CHO cells overexpressing human APP751 at 25 nM after 24 hrs by liquid phase electrochemiluminescence assay relative to control; how it was run: as §1
CHO [11] = experiment: Reduction of human PS1 delta exon9 mutant-induced amyloid beta-42 level in CHO cells overexpressing human APP751 at 50 nM after 24 hrs by liquid phase electrochemiluminescence assay relative to control
[12] = tested on: Presenilin-1 (Homo sapiens), P49768 [L166P]; experiment: Reduction of human PS1 L166P mutant-induced amyloid beta42 level in CHO cells overexpressing human APP751 at 25 nM after 24 hrs by liquid phase electrochemiluminescence assay relative to control; how it was run: as §1
[13] = tested on: Presenilin-1 (Homo sapiens), P49768 [L166P]; experiment: Reduction of human PS1 L166P mutant-induced amyloid beta-40 level in CHO cells overexpressing human APP751 at 50 nM after 24 hrs by liquid phase electrochemiluminescence assay relative to control; how it was run: as §1
CHO [14] = experiment: Reduction of human PS1 delta exon9 mutant-induced amyloid beta40 level in CHO cells overexpressing human APP751 at 50 nM after 24 hrs by liquid phase electrochemiluminescence assay relative to control
[15] = tested on: Presenilin-1 (Homo sapiens), P49768 [L166P]; experiment: Reduction of human PS1 L166P mutant-induced amyloid beta-42 level in CHO cells overexpressing human APP751 at 100 nM after 24 hrs by liquid phase electrochemiluminescence assay relative to control; how it was run: as §1
[16] = target: Presenilin-1 (Homo sapiens) (UniProt P49768); experiment: Reduction of human wild type PS1-induced amyloid beta-42 level in CHO cells overexpressing human APP751 at 25 nM after 24 hrs by liquid phase electrochemiluminescence assay relative to control
[17] = target: Presenilin-1 (Homo sapiens) (UniProt P49768); experiment: Reduction of human wild type PS1-induced amyloid beta-40 level in CHO cells overexpressing human APP751 at 100 nM after 24 hrs by liquid phase electrochemiluminescence assay relative to control
[18] = target: Presenilin-1 (Homo sapiens) (UniProt P49768); experiment: Reduction of human wild type PS1-induced amyloid beta-40 level in CHO cells overexpressing human APP751 at 25 nM after 24 hrs by liquid phase electrochemiluminescence assay relative to control
[19] = tested on: Presenilin-1 (Homo sapiens), P49768 [L166P]; experiment: Reduction of human PS1 L166P mutant-induced amyloid beta-42 level in CHO cells overexpressing human APP751 at 250 nM after 24 hrs by liquid phase electrochemiluminescence assay relative to control; how it was run: as §1
CHO [20] = experiment: Reduction of human PS1 delta exon9 mutant-induced amyloid beta-40 level in CHO cells overexpressing human APP751 at 250 nM after 24 hrs by liquid phase electrochemiluminescence assay relative to control; how it was run: as §1
[21] = tested on: Presenilin-1 (Homo sapiens), P49768 [L166P]; experiment: Reduction of human PS1 L166P mutant-induced amyloid beta40 level in CHO cells overexpressing human APP751 at 500 nM after 24 hrs by liquid phase electrochemiluminescence assay relative to control; how it was run: as §1
[22] = tested on: Presenilin-1 (Homo sapiens), P49768 [L166P]; experiment: Reduction of human PS1 L166P mutant-induced amyloid beta-40 level in CHO cells overexpressing human APP751 at 250 nM after 24 hrs by liquid phase electrochemiluminescence assay relative to control; how it was run: as §1
[23] = target: Presenilin-1 (Homo sapiens) (UniProt P49768); experiment: Reduction of human wild type PS1-induced amyloid beta-40 level in CHO cells overexpressing human APP751 at 500 nM after 24 hrs by liquid phase electrochemiluminescence assay relative to control
[24] = target: Presenilin-1 (Homo sapiens) (UniProt P49768); experiment: Reduction of human wild type PS1-induced amyloid beta-42 level in CHO cells overexpressing human APP751 at 250 nM after 24 hrs by liquid phase electrochemiluminescence assay relative to control
[25] = target: Presenilin-1 (Homo sapiens) (UniProt P49768); experiment: Reduction of human wild type PS1-induced amyloid beta-40 level in CHO cells overexpressing human APP751 at 250 nM after 24 hrs by liquid phase electrochemiluminescence assay relative to control
[26] = target: Presenilin-1 (Homo sapiens) (UniProt P49768); experiment: Reduction of human wild type PS1-induced amyloid beta-42 level in CHO cells overexpressing human APP751 at 500 nM after 24 hrs by liquid phase electrochemiluminescence assay relative to control
CHO [27] = experiment: Reduction of human PS1 delta exon9 mutant-induced amyloid beta-42 level in CHO cells overexpressing human APP751 at 250 nM after 24 hrs by liquid phase electrochemiluminescence assay relative to control; how it was run: as §1
CHO [28] = experiment: Reduction of human PS1 delta exon9 mutant-induced amyloid beta-42 level in CHO cells overexpressing human APP751 at 500 nM after 24 hrs by liquid phase electrochemiluminescence assay relative to control
CHO [29] = experiment: Reduction of human PS1 delta exon9 mutant-induced amyloid beta-40 level in CHO cells overexpressing human APP751 at 500 nM after 24 hrs by liquid phase electrochemiluminescence assay relative to control; how it was run: as §1
[30] = tested on: Presenilin-1 (Homo sapiens), P49768 [L166P]; experiment: Reduction of human PS1 L166P mutant-induced amyloid beta-42 level in CHO cells overexpressing human APP751 at 500 nM after 24 hrs by liquid phase electrochemiluminescence assay relative to control; how it was run: as §1

- Activity [2]: 18.8%
- Activity [4]: 50.3%
- Activity [5]: 14.9%
- Activity [8]: 14.6%
- Activity [9]: 8.13%
- Activity [10]: 54.4%
- Activity [12]: 72.3%
- Activity [13]: 30.3%
- Activity [15]: 34.5%
- Activity [16]: 44%
- Activity [17]: 5.82%
- Activity [18]: 33.8%
SMILES: C[C@H](NC(=O)Cc1cc(F)cc(F)c1)C(=O)N[C@H](C(=O)OC(C)(C)C)c1ccccc1
- Activity (CHO [1]): 60.8%
- Activity (CHO [3]): 65.9%
- Activity (CHO [6]): 107%
- Activity (CHO [7]): 101%
- Activity (CHO [11]): 94.9%
- Activity (CHO [14]): 90.2%

- Activity [19]: 44.1%
- Activity [21]: 13.1%
- Activity [5]: 41.5%
- Activity [22]: 20.6%
- Activity [9]: 11.3%
- Activity [23]: 1.92%
- Activity [24]: 3.28%
- Activity [25]: 2.95%
- Activity [26]: 2.59%
- Activity [15]: 62.3%
- Activity [17]: 8.1%
- Activity [30]: 34.2%
SMILES: CC(C)C[C@H](NC(=O)C(Cc1ccccc1)C[C@@H](O)[C@H](Cc1ccccc1)NC(=O)OC(C)(C)C)C(=O)N[C@@H](Cc1ccccc1)C(N)=O (single isomer, unassigned)
- Activity (CHO [1]): 86.3%
- Activity (CHO [3]): 98.3%
- Activity (CHO [20]): 54%
- Activity (CHO [27]): 54.5%
- Activity (CHO [28]): 34.1%
- Activity (CHO [29]): 33.4%
